Measured values reported in ChEMBL document CHEMBL2331304, “N1,N3-disubstituted uracils as nonnucleoside inhibitors of HIV-1 reverse transcriptase” (Bioorg Med Chem, 2013).
Calls of active or inactive are those of the source. The calls are words filed in the database; no cut-off is given here.

Key:
[1] = target: Human immunodeficiency virus type 1 reverse transcriptase (Human immunodeficiency virus 1, UniProt Q72547, Y181C); test: Inhibition of HIV1 reverse transcriptase p66/p51 Y181C mutant after 30 mins by liquid scintillation counting
[2] = tested on: Mammalian orthoreovirus 1; test: Antiviral activity against Reovirus 1; type: functional, organism-based
[3] = target: Human immunodeficiency virus type 1 reverse transcriptase (Human immunodeficiency virus 1, UniProt Q72547); test: Non-competitive inhibition of wild type HIV1 reverse transcriptase p66/p51 after 30 mins by liquid scintillation counting
Human alphaherpesvirus 3 = test: Antiviral activity against Varicella zoster virus; type: functional, organism-based
Summary of the method: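 VZV strain Oka and the TK− strain 07-1 were inoculated at 20 PFU onto confluent cell monolayers in the presence of varying compound concentrations. Plaque formation was recorded once complete in untreated infected controls.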

Human respirovirus 3 = test: Antiviral activity against Parainfluenza virus 3; type: functional, organism-based
Influenza A virus [4] = test: Antiviral activity against Influenza A virus H1N1; type: functional, organism-based
MT4 = test: Cytotoxicity against human MT4 cells after 4 days by MTT assay; type: cell-based; details: mt4, 96 h
Influenza A virus [5] = test: Antiviral activity against Influenza A virus H3N2; type: functional, organism-based
[6] = tested on: Human immunodeficiency virus 1; test: Antiviral activity against HIV1 3B infected in human MT4 cells assessed as inhibition of virus-induced cytopathic effect after 4 days by MTT assay; type: functional, organism-based; details: Human immunodeficiency virus 1, 3B, MT4, 96 h
Summary of the method: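 HIV-1 in MT-4 cells at 1 × 10^5 cells/ml, infected at MOI 0.02 (virus stock titrated as CCID50), then plated immediately onto varying compound concentrations. After 4 days at 37 °C, viable cells counted by MTT.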

[7] = target: Human immunodeficiency virus type 1 reverse transcriptase (Human immunodeficiency virus 1, UniProt Q72547, V106A); test: Inhibition of HIV1 reverse transcriptase p66/p51 V106A mutant after 30 mins by liquid scintillation counting
[8] = tested on: Vesicular stomatitis virus; test: Antiviral activity against Vesicular stomatitis virus; type: functional, organism-based
[9] = target: Human immunodeficiency virus type 1 reverse transcriptase (Human immunodeficiency virus 1, UniProt Q72547, L100I); test: Inhibition of HIV1 reverse transcriptase p66/p51 L100I mutant after 30 mins by liquid scintillation counting
Punta Toro virus = test: Antiviral activity against Punta Toro virus; type: functional, organism-based
Coxsackievirus B4 = test: Antiviral activity against Coxsackievirus B4; type: functional, organism-based
[10] = tested on: Respiratory syncytial virus; test: Antiviral activity against Respiratory syncytial virus; type: functional, organism-based
[11] = target: Human immunodeficiency virus type 1 reverse transcriptase (Human immunodeficiency virus 1, UniProt Q72547, K103N/Y181C); test: Inhibition of HIV1 reverse transcriptase p66/p51 K103N/Y181C mutant after 30 mins by liquid scintillation counting
Sindbis virus = test: Antiviral activity against Sindbis virus; type: functional, organism-based
Human alphaherpesvirus 1 = test: Antiviral activity against Human herpesvirus 1; type: functional, organism-based
Summary of the method: (§1)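 Confluent HEL, Vero, HeLa or MDCK monolayers (cell type per virus not specified) were inoculated with 100 CCID50 of virus, with a range of compound concentrations. Strains were HSV-1 KOS and TK− ACV-resistant KOS, HSV-2 Lyons and G, and HCMV AD-169 and Davis. Cytopathicity or plaques were scored once complete in untreated infected controls.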

Human alphaherpesvirus 2 = test: Antiviral activity against Human herpesvirus 2; type: functional, organism-based; summary of the method: as §1
[12] = Selectivity index, ratio of CC50 for human MT4 cells to EC50 for HIV1 3B infected in human MT4 cells; type: toxicity, cell-based; details: MT4 cells (uninfected for CC50; HIV-1 3B infected for EC50)
Feline coronavirus = test: Antiviral activity against Feline coronavirus; type: functional, organism-based
Vaccinia virus = test: Antiviral activity against Vaccinia virus; type: functional, organism-based; details: Orthopoxvirus vaccinia
[13] = Inhibition of HIV1 reverse transcriptase p66/p51 G190A mutant after 30 mins by liquid scintillation counting; parameters: species or system Human immunodeficiency virus 1
[14] = target: Human immunodeficiency virus type 1 reverse transcriptase (Human immunodeficiency virus 1, UniProt Q72547, K103N); test: Inhibition of HIV1 reverse transcriptase p66/p51 K103N mutant after 30 mins by liquid scintillation counting
Influenza B virus = test: Antiviral activity against influenza B virus; type: functional, organism-based
Human betaherpesvirus 5 [15] = test: Antiviral activity against HCMV Davis; type: functional, organism-based; details: Human betaherpesvirus 5, Davis; summary of the method: as §1
Human betaherpesvirus 5 [16] = test: Antiviral activity against HCMV AD169; type: functional, organism-based; details: Human betaherpesvirus 5, AD169; summary of the method: as §1

| Compound | Ki [1] | Activity [2] | Ki [3] | Activity (Human alphaherpesvirus 3) | Activity (Human respirovirus 3) | Activity (Influenza A virus [4]) | CC50 (MT4) | Activity (Influenza A virus [5]) | EC50 [6] | Ki [7] | Activity [8] | Ki [9] | Activity (Punta Toro virus) | Activity (Coxsackievirus B4) | Activity [10] | Ki [11] | Activity (Sindbis virus) | Activity (Human alphaherpesvirus 1) | Activity (Human alphaherpesvirus 2) | selectivity ratio [12] | further results |
| --- | --- | --- | --- | --- | --- | --- | --- | --- | --- | --- | --- | --- | --- | --- | --- | --- | --- | --- | --- | --- | --- |
| O=c1ccn(C/C=C/c2ccccc2)c(=O)n1Cc1cc(Br)cc(Br)c1 | 25 µM | inactive | 0.31 µM | inactive | inactive | inactive | 231 µM | inactive | 1.72 µM | 4.2 µM | inactive | 0.36 µM | inactive | inactive | inactive | > 100 µM | inactive | inactive | inactive | 134 | Activity (Feline coronavirus): inactive; Activity (Vaccinia virus): inactive; Ki [13]: 0.3 µM; Ki [14]: 9.4 µM; Activity (Influenza B virus): inactive |
| Cc1cc(C)cc(Cn2c(=O)ccn(C/C=C/c3ccccc3)c2=O)c1 | 75 µM | inactive | 0.55 µM | inactive | inactive | inactive | 257 µM | inactive | 1.27 µM | 2.9 µM | inactive | 0.76 µM | inactive | inactive | inactive | > 100 µM | inactive | inactive | inactive | 202 | Activity (Feline coronavirus): inactive; Activity (Vaccinia virus): inactive; Ki [13]: 0.4 µM; Ki [14]: 12 µM; Activity (Influenza B virus): inactive |
| Cc1cc(Br)cc(Cn2c(=O)ccn(C/C=C/c3ccccc3)c2=O)c1 | 20 µM | inactive | 0.31 µM | inactive | inactive | inactive | 100 µM | inactive | 1.36 µM | 2.3 µM | inactive | 0.24 µM | inactive | inactive | inactive | 85 µM | inactive | inactive | inactive | 73 | IC50 (Human betaherpesvirus 5 [15]): ≥ 20 µM; Activity (Feline coronavirus): inactive; Activity (Vaccinia virus): inactive; Ki [13]: 0.18 µM; Ki [14]: 6.9 µM; IC50 (Human betaherpesvirus 5 [16]): 16 µM; Activity (Influenza B virus): inactive |
| Cc1ccc(OCCn2ccc(=O)n(Cc3cc(C)cc(C)c3)c2=O)cc1 | 169 µM | inactive | 0.26 µM | inactive | inactive | inactive | > 343 µM | inactive | 0.27 µM | 7.5 µM | inactive | 0.13 µM | inactive | inactive | inactive | > 26 µM | inactive | inactive | inactive | > 1270 | Activity (Feline coronavirus): inactive; Activity (Vaccinia virus): inactive; Ki [13]: 0.36 µM; Ki [14]: > 26 µM; Activity (Influenza B virus): inactive |
| O=c1ccn(C/C=C/c2ccccc2)c(=O)n1Cc1cc(Cl)cc(Cl)c1 | 43 µM | inactive | 0.67 µM | inactive | inactive | inactive | 49 µM | inactive | 1.99 µM | 11 µM | inactive | 0.92 µM | inactive | inactive | inactive | > 100 µM | inactive | inactive | inactive | 24 | IC50 (Human betaherpesvirus 5 [15]): 12 µM; Activity (Feline coronavirus): inactive; Activity (Vaccinia virus): inactive; Ki [13]: 0.55 µM; Ki [14]: 15.5 µM; IC50 (Human betaherpesvirus 5 [16]): 9.4 µM; Activity (Influenza B virus): inactive |
